Consider 8 molecules from ChEMBL document CHEMBL1156273, “Membrane permeable cyclic peptidyl inhibitors against human Peptidylprolyl Isomerase Pin1” (J Med Chem, 2010).

In data set [1] the test system is HeLa. Put plainly: Cellular uptake in human HeLa cells assessed as cytoplasmic localization at 1 uM after 48 hrs by fluorescence microscopy. The data set is classed as ADME, cell-based. In short, it runs like this: (§1)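 HeLa cells in DME + 10% FBS, 1% pen/strep, 37 °C, 5% CO2, grown on cover glass. Given 0 or 1.0 μM FITC-labeled peptide (FITC on the Glu side chain via a Lys linker) for 48 h. Then PBS-washed, fixed in 3.7% paraformaldehyde, permeabilized with goat serum/Triton X-100, DAPI-stained, and imaged by fluorescence microscopy.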

Data set [2] concerns HeLa. Put plainly: Cellular uptake in human HeLa cells assessed as nuclear localization at 1 uM after 48 hrs by fluorescence microscopy. Format: ADME, cell-based. In short, it runs like this: as §1
The next data set concerns BT-474. Put plainly: Antiproliferative activity against human BT474 cells at […] after 6 days. The data set is classed as functional.
Data set [3] has as its target Peptidyl-prolyl cis-trans isomerase NIMA-interacting 1 (Homo sapiens) (UniProt Q13526). Put plainly: Inhibition of Pin1 in human BT474 cells assessed as increase in SMRT level at 5 uM by Western blotting. The data set is classed as cell-based. As to conditions: BT-474. In short, it runs like this:
(§2)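 Cells given peptide for 48 h: HeLa in DME + 10% FBS, pen/strep; BT-474 in Hybri-Care DME + 10% FBS. Vehicle control DMSO. Lysed in RIPA with protease inhibitors, equal protein (Bradford) on 8% SDS-PAGE, nitrocellulose transfer, milk block. Probed with anti-SMRT, anti-PML and anti-β-actin (loading), HRP secondary, chemiluminescent detection.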
For orientation: In western blotting, separated proteins are transferred to a membrane and probed.

For data set [4] the target is unchanged. Put plainly: Inhibition of Pin1 in human BT474 cells assessed as increase in PML level at 5 uM by Western blotting. Format: cell-based. As to conditions: BT-474. An outline of the steps: as §2

The source made the active and inactive calls. No cut-off for these calls is given here. Square brackets hold non-standard residues; d marks the D form. Peptide text beside a SMILES is read from it. dalloThr(PO3H2) = C[C@@H](OP(=O)(O)O)[C@@H](N)C(=O)O; d(pT) = C[C@H](OP(=O)(O)O)[C@@H](N)C(=O)O; 2Nal = N[C@@H](Cc1ccc2ccccc2c1)C(=O)O; Pip = O=C(O)[C@@H]1CCCCN1

Peptidyl-prolyl cis-trans isomerase NIMA-interacting 1 (Homo sapiens), sequence (Q13526 whole entry): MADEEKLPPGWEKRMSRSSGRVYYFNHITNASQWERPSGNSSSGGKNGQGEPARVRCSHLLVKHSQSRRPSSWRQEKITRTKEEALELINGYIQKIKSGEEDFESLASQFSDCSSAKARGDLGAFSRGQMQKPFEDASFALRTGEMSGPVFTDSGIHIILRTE

As for `C[C@@H](OP(=O)(O)O)[C@H]1NC(=O)[C@@H](CCCNC(=N)N)NC(=O)[C@@H](CCCNC(=N)N)NC(=O)[C@H](CCC(N)=O)NC(=O)[C@H](CCCNC(=N)N)NC(=O)[C@H](Cc2ccc3ccccc3c2)NC(=O)[C@@H]2CCCCN2C1=O`, the Drug uptake entry in the data set on HeLa [1] and in the data set on HeLa [2] was “Active” each time.

With `C[C@H](O)[C@H]1NC(=O)[C@@H](CCCNC(=N)N)NC(=O)[C@@H](CCCNC(=N)N)NC(=O)[C@H](CCC(N)=O)NC(=O)[C@H](CCCNC(=N)N)NC(=O)[C@H](Cc2ccc3ccccc3c2)NC(=O)[C@@H]2CCCCN2C1=O`, the Drug uptake entry in the data set on HeLa [1] and with HeLa [2] was “Active” each time.

For `C[C@H]1NC(=O)[C@H](CCC(N)=O)NC(=O)[C@H](CCCN)NC(=O)[C@H](Cc2ccc3ccccc3c2)NC(=O)[C@@H]2CCCCN2C(=O)[C@@H]([C@@H](C)OP(=O)(O)O)NC(=O)CNC1=O`, in the data set with BT-474, the outcome was inactive.

With `C[C@H](O)[C@H]1NC(=O)[C@H](CCCNC(=N)N)NC(=O)[C@H](CCCNC(=N)N)NC(=O)[C@H](CCCNC(=N)N)NC(=O)[C@H](CCC(N)=O)NC(=O)[C@H](CCCNC(=N)N)NC(=O)[C@H](CCCNC(=N)N)NC(=O)[C@H](Cc2ccc3ccccc3c2)NC(=O)[C@@H]2CCCCN2C1=O` (cyclo([2Nal]RRQRRR[dT][Pip])), the Drug uptake entry with HeLa [1] and with HeLa [2] was “Active” in each case.

As for `C[C@@H](OP(=O)(O)O)[C@H]1NC(=O)[C@H](CCCNC(=N)N)NC(=O)[C@H](CCCNC(=N)N)NC(=O)[C@H](CCCNC(=N)N)NC(=O)[C@H](CCC(N)=O)NC(=O)[C@H](CCCNC(=N)N)NC(=O)[C@H](CCCNC(=N)N)NC(=O)[C@H](Cc2ccc3ccccc3c2)NC(=O)[C@@H]2CCCCN2C1=O` (cyclo([2Nal]RRQRRR[dalloThr(PO3H2)][Pip])), the result in data set [3] and in data set [4] was Active. The Drug uptake result in the data set on HeLa [1] and with HeLa [2] was “Active” throughout.

In the case of `C[C@H](OP(=O)(O)O)[C@H]1NC(=O)[C@@H](CCCNC(=N)N)NC(=O)[C@@H](CCCNC(=N)N)NC(=O)[C@H](CCC(N)=O)NC(=O)[C@@H](CCCNC(=N)N)NC(=O)[C@@H](CCCNC(=N)N)NC(=O)[C@@H](CCCNC(=N)N)NC(=O)[C@H](CCCNC(=N)N)NC(=O)[C@H](Cc2ccc3ccccc3c2)NC(=O)[C@@H]2CCCCN2C1=O` (cyclo([dR][dR][d(pT)][Pip][2Nal]R[dR][dR][dR]Q)), the Drug uptake result in the data set on HeLa [1] and in the data set on HeLa [2] was “Active” each time.

On to `C[C@H](O)[C@H]1NC(=O)[C@@H](CCCNC(=N)N)NC(=O)[C@@H](CCCNC(=N)N)NC(=O)[C@H](CCC(N)=O)NC(=O)[C@@H](CCCNC(=N)N)NC(=O)[C@@H](CCCNC(=N)N)NC(=O)[C@@H](CCCNC(=N)N)NC(=O)[C@H](CCCNC(=N)N)NC(=O)[C@H](Cc2ccc3ccccc3c2)NC(=O)[C@@H]2CCCCN2C1=O` (cyclo([dR][dR][dT][Pip][2Nal]R[dR][dR][dR]Q)), for which the Drug uptake entry in the data set with HeLa [1] and in the data set on HeLa [2] was “Active” in each case.

For `CC1NC(=O)[C@H](CCC(N)=O)NC(=O)[C@H](Cc2ccc(O)cc2)NC(=O)[C@H](Cc2ccc3ccccc3c2)NC(=O)[C@@H]2CCCCN2C(=O)[C@@H]([C@@H](C)OP(=O)(O)O)NC(=O)CN(C)C1=O` (stereo in doubt), in the data set with BT-474, the result was inactive.
